Source: ChEMBL document CHEMBL1240484, “New 4H-chromen-4-one and 2H-chromene derivatives as anti-picornavirus capsid-binders” (Bioorg Med Chem, 2010)
The source made the active and inactive calls. No cut-off for these calls is given here.

Assays:
[1] = Cytotoxicity against human HeLa cells after 3 days by XTT assay; format: cell-based; conditions: read-out: TC50
Method in brief: (§1)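 HeLa cells seeded at 2 × 10³ per well with twofold compound dilutions from the maximum soluble concentration, quadruplicate wells, 37 °C in 5% CO2 for 3 days until controls were confluent. Morphology also scored microscopically. MNTC is the highest dose with no toxicity or growth reduction.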

[2] = Cytotoxicity against human HeLa cells assessed as maximum non-cytotoxic concentration after 3 days by XTT assay; format: cell-based
Method in brief: as §1, with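 “confluent. XTT added (final 0.15 mg/mL) for 4 h, absorbance read at 492 nm with 690 nm reference.” for “confluent.”, “microscopically. […]” for “microscopically.”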

rhinovirus A1B [3] = assay: Antiviral activity against Human rhinovirus 1B infected in human HeLa cells after 3 days by plaque reduction assay; format: functional, organism-based
Method in brief: (§2)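 HeLa monolayers infected with ATCC HRV 14 or 1B at about 100 plaques per well, 1 h adsorption at 33 °C. Inoculum removed, then plaque overlay with fourfold drug dilutions from the MNTC. Three days at 33 °C, neutral red (0.2 mg/mL, PBS pH 7.4) staining and plaque count, triplicate wells. IC50 from log dose vs % reduction relative to mock-treated control. Otherwise % inhibition at MNTC is reported.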

[4] = Therapeutic index, ratio of TC50 for human HeLa cells to IC50 for HRV 1B; format: cell-based; conditions: read-out: TI
Method in brief: (§3)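 Therapeutic index calculated as TC50 for HeLa cells (XTT, 3 days) divided by IC50 for plaque reduction of HRV 14 or HRV 1B in HeLa cells.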

rhinovirus B14 = assay: Antiviral activity against Human rhinovirus 14 infected in human HeLa cells after 3 days by plaque reduction assay; format: functional, organism-based; method in brief: as §2
[5] = Therapeutic index, ratio of TC50 for human HeLa cells to IC50 for HRV 14; format: cell-based; conditions: read-out: TI; method in brief: as §3
[6] = Cytotoxicity against human Hep2 cells assessed as maximum non-cytotoxic concentration after 3 days by XTT assay; format: cell-based, HEp-2
Method in brief: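 Hep-2 cells grown in high-glucose DMEM, seeded at 2 × 10³ per well with twofold dilutions from the maximum soluble concentration, quadruplicate wells, 3 days at 37 °C in 5% CO2. XTT (final 0.15 mg/mL) for 4 h, read at 492/690 nm, plus microscopic scoring. MNTC is the highest dose causing no toxic effect or growth reduction.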

Enterovirus A71 [7] = assay: Antiviral activity against Human enterovirus 71 infected in human Hep2 cells after 2 days by plaque reduction assay; format: functional, organism-based
Method in brief: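 Inoculum removed, then plaque overlay with fourfold drug dilutions starting from the MNTC. Two days at 37 °C, neutral red (0.2 mg/mL in PBS pH 7.4) staining, plaques counted, triplicate wells. IC50 taken from log dose vs % plaque reduction.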

Enterovirus A71 [8] = assay: Antiviral activity against Human enterovirus 71 infected in human Hep2 cells at maximum non-cytotoxic concentration […] by plaque reduction assay; format: functional, HEp-2
rhinovirus A1B [9] = assay: Antiviral activity against Human rhinovirus 1B infected in human HeLa cells assessed as virus stabilization at 20 uM at 56 degC after 1 hr by plaque reduction assay (reference value: 3.5 x 10^7 PFU/ml); format: functional
Method in brief: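 HRV 1B held with or without 20 µM compound for 1 h at 33 °C, then heated 20 min at 56 °C (pH 7.2) and chilled on ice. Serial 10-fold dilution and plaque titration on HeLa monolayers.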

rhinovirus A1B [10] = assay: Antiviral activity against Human rhinovirus 1B infected in human HeLa cells assessed as inhibition of viral replication at 20 uM after 10 hrs by plaque reduction assay; format: functional; set-up: scale not given: the % may be the effect or the level left
Method in brief: (§4)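 One-step growth of HRV 1B in confluent HeLa cells, multiplicity of five, attachment 1 h at 4 °C, then three PBS washes (time 0). Compound at 20 µM present throughout, during adsorption only, or added or removed at 0.5, 1, 2 or 4 h p.i. Incubation at 33 °C to 10 h p.i., three freeze-thaw cycles, supernatant titred by plaque assay on HeLa cells.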

rhinovirus A1B [11] = assay: Antiviral activity against Human rhinovirus 1B infected in human HeLa cells assessed as reduction of viral yeild at 20 uM treated immediately after virus infection measured after 10 hrs by plaque reduction assay; format: functional; set-up: scale not given: the % may be the effect or the level left; method in brief: as §4
rhinovirus A1B [12] = assay: Antiviral activity against Human rhinovirus 1B infected in human HeLa cells assessed as reduction of viral yeild at 20 uM treated 30 mins after virus infection measured after 10 hrs by plaque reduction assay; format: functional; set-up: scale not given: the % may be the effect or the level left; method in brief: as §4
rhinovirus A1B [13] = assay: Antiviral activity against Human rhinovirus 1B infected in human HeLa cells assessed as reduction of viral yeild at 20 uM treated 1 hr after virus infection measured after 10 hrs by plaque reduction assay; format: functional; set-up: scale not given: the % may be the effect or the level left; method in brief: as §4
rhinovirus A1B [14] = assay: Antiviral activity against Human rhinovirus 1B infected in human HeLa cells assessed as reduction of viral yeild at 20 uM treated 2 to 4 hrs after virus infection measured after 10 hrs by plaque reduction assay; format: functional, organism-based; method in brief: as §4
rhinovirus A1B [15] = assay: Antiviral activity against Human rhinovirus 1B infected in human HeLa cells assessed as reduction of viral yeild at 20 uM after 1 hr by plaque reduction assay; format: functional; set-up: scale not given: the % may be the effect or the level left
rhinovirus A1B [16] = assay: Antiviral activity against Human rhinovirus 1B infected in human HeLa cells assessed as reduction of viral yeild at 20 uM treated 1 hr before infection measured after 10 hrs by plaque reduction assay; format: functional, organism-based; method in brief: as §4
rhinovirus A1B [17] = assay: Antiviral activity against Human rhinovirus 1B infected in human HeLa cells assessed as reduction of viral yeild at 20 uM treated immediately after virus infection measured 30 mins after washout by plaque reduction assay; format: functional; set-up: scale not given: the % may be the effect or the level left; method in brief: as §4
rhinovirus A1B [18] = assay: Antiviral activity against Human rhinovirus 1B infected in human HeLa cells assessed as reduction of viral yeild at 20 uM treated immediately after virus infection measured >1 hr after washout by plaque reduction assay; format: functional, organism-based; method in brief: as §4
rhinovirus A1B [19] = assay: Antiviral activity against Human rhinovirus 1B infected in human HeLa cells assessed as virus inactivation at 20 uM at 33 degC after 1 hr by plaque reduction assay (reference value: 2.86 x 10^7 PFU/ml)

For `C1=C(/C=C/c2ccccc2)COc2ccccc21`, the CC50 at 72 h [1] was 50000 nM, the MNTC at 72 h [2] was 25 µM and the Activity (rhinovirus A1B [3]) was “Dose-dependent effect”. The IC50 (rhinovirus A1B [3]; Rhinovirus A, 72 h) was 200 nM, the selectivity ratio [4] was 250 and the Activity (rhinovirus B14) was “Dose-dependent effect”. For the same compound, the IC50 (rhinovirus B14; Rhinovirus B, 72 h) was 1380 nM, the selectivity ratio [5] was 36.2 and the MNTC at 72 h [6] was 12.5 µM. The IC50 (Enterovirus A71 [7]; Enterovirus A, HEp-2, 48 h) was over 12500 nM, the Activity (Enterovirus A71 [7]; HEp-2) was “Dose-dependent effect” and the “inhibition (INH)” value (Enterovirus A71 [8]) was 36.1%. The log10PFU/ml (rhinovirus A1B [9]) was 2.1, the Activity (rhinovirus A1B [10]) was 92% and the Activity (rhinovirus A1B [11]) was 91.4%. For the same compound, the Activity (rhinovirus A1B [12]) was 90%, the Activity (rhinovirus A1B [13]) was 7.7% and the Activity (rhinovirus A1B [14]) was “inactive”. For the same compound, the Activity (rhinovirus A1B [15]) was 91.7%, the Activity (rhinovirus A1B [16]) was “inactive” and the Activity (rhinovirus A1B [17]) was 91.8%. For the same compound, the Activity (rhinovirus A1B [18]) was “Active” and the PFU/ml (rhinovirus A1B [19]) was 26600000.
